Active and inactive are the calls of the source. No cut-off for these calls is given here.

Assay [1] concerns the target Replicase polyprotein 1ab (Severe acute respiratory syndrome-related coronavirus) (UniProt P0C6X7). Put plainly: Inhibition of SARS coronavirus recombinant 3C-like protease expressed in Escherichia coli BL21(DE3) at 100 uM after 18 mins by FRET based assay.
For assay [2], the target named is T1, Replicase polyprotein 1ab (Severe acute respiratory syndrome-related coronavirus, UniProt P0C6X7). Nature of the assay: Inhibition of SARS coronavirus recombinant 3C-like protease expressed in Escherichia coli BL21(DE3) after 30 mins by FRET based assay.
Assay [3] addresses Replicase polyprotein 1ab (Severe acute respiratory syndrome-related coronavirus) (UniProt P0C6X7). Put plainly: Competitive inhibition of SARS coronavirus recombinant 3C-like protease expressed in Escherichia coli BL21(DE3) by Dixon plot analysis. The method in brief:
(§1)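 Inhibitor at 0, 20, 30, 40, 50 and 60 μM; substrate at 5, 7.5 and 10 μM. Mode assigned from Lineweaver–Burk and Dixon plots. Km and Ki come from linear regression, with Ki taken from the common x-axis intercept on the Dixon plot.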

The target in assay [4] is T1, Replicase polyprotein 1ab. Put plainly: Inhibition of SARS coronavirus recombinant 3C-like protease expressed in Escherichia coli BL21(DE3) by Lineweaver-Burk plot analysis. Summed up:
as §1

For `Cc1nc(C)c(C(=O)C2=C(O)C(=O)N(CCCN3CCOCC3)C2c2cccc([N+](=O)[O-])c2)s1` (stereo not drawn), the inhibition in assay [1] came out at 49.1%. For the same compound, in assay [2], the IC50 came out at 101 µM.
`O=C(CSc1ncnc2c1sc1nc(N3CCOCC3)c3c(c12)CCCC3)NCc1ccco1`: in assay [1], the inhibition worked out at 53.3%. In addition, the IC50 in assay [2] came out at 90.7 µM.
In the case of `COc1cc(/C=N/NC(=O)/C(=C\c2ccccc2)NC(=O)c2ccccc2)cc(OC)c1O`, the inhibition in assay [1] came out at 56.1%. The IC50 in assay [2] was 77.1 µM.
Consider `Nc1nc(CSc2nnc(-c3cccc4ccccc34)n2-c2ccccc2)cs1`, for which the inhibition in assay [1] was 58.2%. The IC50 in assay [2] stood at 58.3 µM.
As to `Cc1ccc(C(=O)N/C(=C\c2ccc(-c3cccc([N+](=O)[O-])c3)o2)C(=O)NCCCN(C)C)cc1`, the inhibition in assay [1] worked out at 82.6%. Further, the IC50 in assay [2] was 38.6 µM. In addition, the inhibition result in assay [3] was “Active”. Besides, the Ki in assay [4] is 9.11 µM.
Regarding `Cc1ccc(C(=O)N/C(=C\c2ccc(-c3ccccc3[N+](=O)[O-])o2)C(=O)NCCCN(C)C)cc1`, the inhibition in assay [1] was 81.4%. In addition, in assay [2], the IC50 is 41.4 µM. The inhibition entry in assay [3] was “Active”. In addition, the Ki in assay [4] is 9.93 µM.
Turning to `COc1cc(C2C(C(=O)c3ccc(OCC(C)C)cc3C)=C(O)C(=O)N2CCN(C)C)ccc1O` (stereo not drawn), the inhibition in assay [1] was 61.4%. In addition, the IC50 in assay [2] turned out to be 62.8 µM.

As a reminder, the inhibition is the drop in the measured response relative to a control, in per cent. By IC50 is commonly meant the concentration that inhibits the measured activity by half. By Ki is commonly meant the dissociation constant of the complex between target and ligand, obtained from inhibition or displacement.

The values are drawn from ChEMBL document CHEMBL1773021, “Virtual screening identification of novel severe acute respiratory syndrome 3C-like protease inhibitors and in vitro confirmation” (Bioorg Med Chem Lett, 2011).
